{"source": "ChEMBL document CHEMBL1136473", "about": "“6-(2-adamantan-2-ylidene-hydroxybenzoxazole)-O-sulfamate: a potent non-steroidal irreversible inhibitor of human steroid sulfatase” (Bioorg Med Chem Lett, 2003)", "key": {"Steryl-sulfatase [1]": {"biological_target": "T1, Steryl-sulfatase (Homo sapiens, UniProt P08842)", "T1 sequence (P08842 whole entry)": "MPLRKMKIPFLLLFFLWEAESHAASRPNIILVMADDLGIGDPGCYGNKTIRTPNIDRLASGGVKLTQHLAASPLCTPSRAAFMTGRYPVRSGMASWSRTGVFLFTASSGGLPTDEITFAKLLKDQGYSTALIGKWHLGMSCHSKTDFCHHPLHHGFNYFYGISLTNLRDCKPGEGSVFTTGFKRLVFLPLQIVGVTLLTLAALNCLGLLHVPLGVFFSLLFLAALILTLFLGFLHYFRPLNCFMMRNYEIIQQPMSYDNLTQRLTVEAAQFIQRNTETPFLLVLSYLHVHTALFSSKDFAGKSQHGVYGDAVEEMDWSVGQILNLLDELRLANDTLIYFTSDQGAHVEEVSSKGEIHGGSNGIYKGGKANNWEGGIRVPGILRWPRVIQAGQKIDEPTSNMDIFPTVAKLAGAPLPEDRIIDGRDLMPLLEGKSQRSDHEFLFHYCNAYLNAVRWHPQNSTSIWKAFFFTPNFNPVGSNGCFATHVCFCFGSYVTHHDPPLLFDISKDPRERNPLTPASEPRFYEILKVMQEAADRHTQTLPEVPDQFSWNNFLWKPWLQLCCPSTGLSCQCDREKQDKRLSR", "assay": "Inhibitory activity against human steroid sulfatase expressing in CHO cells", "type": "cell-based"}, "Steryl-sulfatase [2]": {"biological_target": "T1, Steryl-sulfatase", "assay": "Inhibitory constant against purified human steroid sulfatase"}, "Steryl-sulfatase [3]": {"biological_target": "T1, Steryl-sulfatase", "assay": "Inhibitory activity against human steroid sulfatase in fibroblasts"}, "Steryl-sulfatase [4]": {"biological_target": "T1, Steryl-sulfatase", "assay": "Inhibition of human STS in keratinocytes", "type": "cell-based"}, "[5]": {"biological_target": "T2, Steryl-sulfatase (Homo sapiens) (UniProt P08842)", "T2 sequence (whole entry)": "T1 sequence (P08842 whole entry)", "assay": "Rate constant of inactivation against human steroid sulfatase", "outline": "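Purified human steroid sulfatase incubated with a range of inhibitor concentrations. Residual enzyme activity measured over time to follow inactivation kinetics, giving Ki and kinact.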"}, "Estrogen receptor beta": {"biological_target": "Estrogen receptor beta (Homo sapiens, UniProt Q92731)", "sequence (Q92731 whole entry)": "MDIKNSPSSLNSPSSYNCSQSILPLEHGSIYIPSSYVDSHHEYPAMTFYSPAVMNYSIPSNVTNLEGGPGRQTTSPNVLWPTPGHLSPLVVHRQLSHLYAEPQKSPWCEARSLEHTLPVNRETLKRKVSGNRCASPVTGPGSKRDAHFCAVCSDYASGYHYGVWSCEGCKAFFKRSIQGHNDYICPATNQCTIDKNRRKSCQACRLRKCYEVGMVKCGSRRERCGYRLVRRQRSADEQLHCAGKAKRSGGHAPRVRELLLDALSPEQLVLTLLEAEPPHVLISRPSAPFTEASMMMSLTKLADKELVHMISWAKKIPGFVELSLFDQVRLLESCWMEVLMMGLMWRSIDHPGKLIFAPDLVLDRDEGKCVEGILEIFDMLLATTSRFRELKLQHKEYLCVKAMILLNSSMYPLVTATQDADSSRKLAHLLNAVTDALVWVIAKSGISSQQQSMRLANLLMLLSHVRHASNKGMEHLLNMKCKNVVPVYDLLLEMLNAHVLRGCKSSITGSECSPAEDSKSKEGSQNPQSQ", "assay": "Affinity for human estrogen receptor beta"}, "Estrogen receptor": {"biological_target": "T3, Estrogen receptor (Homo sapiens, UniProt P03372)", "T3 sequence (P03372 whole entry)": "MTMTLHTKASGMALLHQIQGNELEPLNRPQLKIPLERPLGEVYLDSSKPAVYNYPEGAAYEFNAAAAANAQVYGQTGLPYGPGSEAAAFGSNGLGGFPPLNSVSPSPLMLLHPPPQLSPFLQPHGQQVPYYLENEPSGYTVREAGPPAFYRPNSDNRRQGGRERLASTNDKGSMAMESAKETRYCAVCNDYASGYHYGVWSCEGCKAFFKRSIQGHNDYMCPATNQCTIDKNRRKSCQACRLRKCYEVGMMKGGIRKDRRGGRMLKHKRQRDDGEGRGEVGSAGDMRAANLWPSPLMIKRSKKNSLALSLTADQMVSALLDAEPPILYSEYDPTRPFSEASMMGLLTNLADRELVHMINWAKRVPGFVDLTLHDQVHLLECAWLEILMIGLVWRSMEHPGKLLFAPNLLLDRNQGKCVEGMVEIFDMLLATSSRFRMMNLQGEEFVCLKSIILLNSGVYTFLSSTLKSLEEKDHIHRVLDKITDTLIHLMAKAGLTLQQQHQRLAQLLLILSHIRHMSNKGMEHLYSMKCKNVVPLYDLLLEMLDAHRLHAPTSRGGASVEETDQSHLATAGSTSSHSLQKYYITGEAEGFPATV", "assay": "Affinity for human estrogen receptor alpha"}, "[6]": {"biological_target": "T4, Arylsulfatase A (Homo sapiens) (UniProt P15289)", "T4 sequence (whole entry)": "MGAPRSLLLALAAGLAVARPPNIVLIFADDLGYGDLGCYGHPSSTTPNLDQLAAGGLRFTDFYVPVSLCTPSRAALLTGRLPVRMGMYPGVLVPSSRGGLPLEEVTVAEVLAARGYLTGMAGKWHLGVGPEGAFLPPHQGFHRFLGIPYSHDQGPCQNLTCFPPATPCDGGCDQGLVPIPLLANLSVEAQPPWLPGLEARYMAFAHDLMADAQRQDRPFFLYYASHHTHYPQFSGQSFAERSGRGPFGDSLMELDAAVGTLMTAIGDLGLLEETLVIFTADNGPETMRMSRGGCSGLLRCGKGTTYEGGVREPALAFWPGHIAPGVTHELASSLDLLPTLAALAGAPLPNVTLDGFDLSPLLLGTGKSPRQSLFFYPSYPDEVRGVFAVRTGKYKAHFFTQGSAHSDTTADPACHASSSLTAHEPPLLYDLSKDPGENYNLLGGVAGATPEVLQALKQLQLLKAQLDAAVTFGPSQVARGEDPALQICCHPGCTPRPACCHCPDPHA", "assay": "Inhibitory activity against human Arylsulfatase A (ASA) isolated from human placenta; IA=Inactive", "outline": "(§1)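 Arylsulfatases A and B purified from human placenta and assayed with inhibitor present at up to 10 μM. Time dependence of inhibition examined.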"}, "[7]": {"biological_target": "Arylsulfatase B (Homo sapiens) (UniProt P15848)", "sequence (P15848 whole entry)": "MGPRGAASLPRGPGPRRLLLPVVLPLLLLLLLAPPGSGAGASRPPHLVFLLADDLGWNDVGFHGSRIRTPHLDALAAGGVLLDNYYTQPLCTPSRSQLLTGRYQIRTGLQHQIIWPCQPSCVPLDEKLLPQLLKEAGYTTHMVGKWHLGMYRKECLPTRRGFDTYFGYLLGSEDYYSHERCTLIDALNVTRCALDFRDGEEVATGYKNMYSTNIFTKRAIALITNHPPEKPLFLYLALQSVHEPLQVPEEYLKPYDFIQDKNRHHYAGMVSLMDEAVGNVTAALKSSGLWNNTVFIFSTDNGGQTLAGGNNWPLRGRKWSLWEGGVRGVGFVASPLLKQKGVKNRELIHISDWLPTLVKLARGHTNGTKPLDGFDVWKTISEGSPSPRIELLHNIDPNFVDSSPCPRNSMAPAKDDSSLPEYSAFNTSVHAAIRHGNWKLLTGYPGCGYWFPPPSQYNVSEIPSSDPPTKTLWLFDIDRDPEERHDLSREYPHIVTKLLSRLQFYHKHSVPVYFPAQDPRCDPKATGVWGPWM", "assay": "Inhibitory activity against human aryl sulfatase B (ASB) isolated from human placenta at a concentration up to 10 uM", "outline": "as §1"}, "Steryl-sulfatase [8]": {"biological_target": "T1, Steryl-sulfatase", "assay": "Inhibitory activity against STS in human MCF-7 breast cancer cells", "type": "cell-based", "settings": "mcf7", "outline": "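Intact MCF-7 breast cancer cells; STS-dependent cleavage of estrone sulfate substrate measured to derive IC50.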"}}, "note": "The source made the active and inactive calls. No cut-off for these calls is given here."}
{"smiles": "NS(=O)(=O)Oc1ccc2nc(C=C3C4CC5CC(C4)CC3C5)oc2c1", "values": [{"measurement": "IC50", "setting": "Steryl-sulfatase [1]", "value": 31.8, "unit": "nM"}, {"measurement": "Ki", "setting": "Steryl-sulfatase [2]", "value": 6000, "unit": "nM"}, {"measurement": "IC50", "setting": "Steryl-sulfatase [3]", "value": 0.75, "unit": "nM"}, {"measurement": "IC50", "setting": "Steryl-sulfatase [4]", "value": 0.77, "unit": "nM"}, {"measurement": "K inact", "setting": "[5]", "value": 0.097, "unit": "U s-1"}, {"measurement": "EC50", "setting": "Estrogen receptor beta", "value": "> 100000", "unit": "nM"}, {"measurement": "EC50", "setting": "Estrogen receptor", "value": "> 100000", "unit": "nM"}, {"measurement": "Activity", "setting": "[6]", "value": "inactive"}, {"measurement": "inhibition", "setting": "[7]", "value": 25, "unit": "%"}, {"measurement": "IC50", "setting": "Steryl-sulfatase [8]", "value": 2.3, "unit": "nM"}]}
{"smiles": "C[C@]12CC[C@@H]3c4ccc(OS(N)(=O)=O)cc4CCC3[C@@H]1CCC2=O", "note": "(single isomer, unassigned) [EMATE]", "values": [{"measurement": "Ki", "setting": "Steryl-sulfatase [2]", "value": 470, "unit": "nM"}, {"measurement": "K inact", "setting": "[5]", "value": 0.009, "unit": "U s-1"}, {"measurement": "EC50", "setting": "Estrogen receptor beta", "value": 3700, "unit": "nM"}, {"measurement": "EC50", "setting": "Estrogen receptor", "value": 2600, "unit": "nM"}]}
